# Measurements from different studies.
# Cell line: MIA PaCa-2
# Read-out: cell growth or viability
Compound,assay,conditions,endpoint,value
CC1=CC(=O)C(C(C)C)=CC1=O,SRB,48 h,IC50,33.2 µM
Cc1sc2c(c1C)C(c1ccc(Cl)cc1)=N[C@@H](CC(=O)NCCCCNC(=O)COc1cccc3c1C(=O)N(C1CCC(=O)NC1=O)C3=O)c1nnc(C)n1-2 (some centres unmarked),CCK-8,72 h,IC50,> 10 µM
N#CSCc1cc(=O)oc2cc(O)ccc12,SRB,,GI50,5.3 µM
CNC(=O)c1ccccc1Nc1cc(Nc2ccc(N3CCOCC3)cc2OC)ncc1C(F)(F)F,MTT,48 h,IC50,1.77 µM
CCOc1ccc2[nH]cc(C(=O)C(C#N)=Cc3cn(C)c4ccccc34)c2c1,MTT,48 h,IC50,1.35 µM
CC(=O)N1CCC(Nc2cc(C(=O)NC[C@H](O)CN3CCc4ccccc4C3)ncn2)CC1,CCK-8,72 h,IC50,> 100 µM
COc1ccc2c(C(=O)C(C#N)=Cc3cn(C)c4ccccc34)c[nH]c2c1,MTT,48 h,IC50,> 40 µM
O=C1C(Cl)=C(NCCCN2CCCCC2)C(=O)c2ccccc21,MTT,,IC50,4.75 µM
Cc1cc(=O)oc2cc(OCCCCSC#N)ccc12,SRB,,GI50,6.3 µM
CCCOc1ccc2[nH]cc(C(=O)C(C#N)=Cc3cn(CC)c4ccccc34)c2c1,MTT,48 h,IC50,5.3 µM
O=C1C(Cl)=C(NCCN2CCOCC2)C(=O)c2ccccc21,MTT,,IC50,19.7 µM
